Results on 13 compounds are retold here after article PMC10242637 (Saudi Pharmaceutical Journal : SPJ, 2023).

Broadly, the CC50 is the concentration that lowers cell viability or growth by half. For orientation: IC50 means the point on the concentration scale where inhibition reaches its midpoint.

The test system of data set [1] is fibroblasts NCTC cells (clone 929). Put plainly: Cytotoxicity against mammalian cells. It counts as cell-based. The conditions noted are these: for CC50: read-out: CC50 NCTC, NCTC cells (clone L929), 48 h, MTT; for SI (Selective Index): ratio between CC50 (NCTC) and IC50 (amastigote - TCA). The gist of the method:
(§1)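 NCTC clone 929 fibroblasts were seeded at 6 × 10^4 cells/well and exposed to test compound (200 to 1.5 μM, 1:2 dilutions) for 48 h at 37 °C in 5% CO2, with 0.5% v/v DMSO final. Viability was read by MTT at 570 nm, and CC50 was taken from sigmoid dose–response curves. SI = CC50 divided by the amastigote IC50. Two independent runs, each in duplicate.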

The test system of data set [2] is T. cruzi trypomastigotes (Y strain). Put plainly: Anti-trypomastigote assay. Type of data set: cell-based. The conditions noted are these: Trypanosoma cruzi, 24 h, read-out: IC50 (µM ± SD) T.c.T. The procedure, abridged:
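Y-strain trypomastigotes at 1 × 10^6 cells/well in RPMI 1640 were exposed to test compound (150 to 1.1 μM, 1:2 dilutions) for 24 h at 37 °C in 5% CO2, with 0.5% v/v DMSO final. Resazurin (0.011% v/v) was then added for 24 h and absorbance read at 570 nm. IC50 came from non-linear regression against untreated parasites as 100% viability. Two independent runs, each in duplicate.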

Data set [3] in a line: Cytotoxicity against mammalian cells. Type of data set: cell-based. The conditions noted are these: mouse, NCTC clone 929 (L929) fibroblasts. The gist of the method:
as §1

The nature of data set [4]: Calculation of physicochemical properties and descriptors. The conditions noted are these: 2b over the neutral analogue 2c; from calculated LogS7.4.

Consider “(4-hydroxy-3-methoxyphenyl)(4-phenylpiperazin-1-yl)methanone [1e]”, for which, in data set [1], the CC50 was above 200 µM.

Turning to `COc1cc(/C=C/C(=O)N2CCN(Cc3ccccc3)CC2)ccc1O` [2a, (2E)-1-(4-benzylpiperazin-1-yl)-3-(4-hydroxy-3-methoxyphenyl)prop-2-en-1-one], the IC50 in data set [2] was above 150 µM. In data set [3], this compound registered a CC50 at 48 h above 200 µM.

As for “(2E)-3-(4-hydroxy-3-methoxyphenyl)-1-(4-phenylpiperazin-1-yl)prop-2-en-1-one”, the CC50 in data set [1] is above 200 µM.

As to “(2E)-3-(3,4-dihydroxyphenyl)-1-(4-phenylpiperazin-1-yl)prop-2-en-1-one [2d]”, in data set [1], the “SI (Selective Index)” value amounted to 2.8 and the CC50 is 57.2 ± 2 µM.

Turning to `COc1ccc(C(=O)N2CCN(Cc3ccccc3)CC2)cc1` [1b, (4-Benzylpiperazin-1-yl)(4-methoxyphenyl)methanone], the IC50 in data set [2] was above 150 µM. Also, the CC50 at 48 h in data set [3] is above 200 µM.

Regarding “(3,4-dihydroxyphenyl)-(4-phenylpiperazin-1-yl)methanone [1d]”, in data set [1], the “SI (Selective Index)” value is recorded as above 5.7 and the CC50 is above 200 µM.

Turning to `O=C(Cn1ccnc1[N+](=O)[O-])NCc1ccccc1` [BZN, Benznidazole, reference compound], the IC50 in data set [2] was 12.3 ± 3.3 µM. In addition, the CC50 at 48 h in data set [3] was above 200 µM. The “SI (Selective Index)” value in data set [1] is on record as above 40.

As to `COc1ccc(/C=C/C(=O)N2CCN(Cc3ccccc3)CC2)cc1` [2b, (2E)-1-(4-benzylpiperazin-1-yl)-3-(4-methoxyphenyl) prop-2-en-1-one], the IC50 in data set [2] is above 150 µM. For the same compound, the CC50 at 48 h in data set [3] was above 200 µM. The “SI (Selective Index)” value in data set [1] is recorded as above 7. For the same compound, the “increase in LogS7.4 value” in data set [4] is on record as 1.3 log unit.

Take `COc1cc(C(=O)N2CCN(Cc3ccccc3)CC2)ccc1O` [1a, (4-Benzylpiperazin-1-yl)(4-hydroxy-3-methoxyphenyl)methanone]: the IC50 in data set [2] was above 150 µM. This compound also came in with a CC50 at 48 h in data set [3] above 200 µM. In data set [1], the “SI (Selective Index)” value is reported as above 5.6.

As for `O=C(c1ccc(Cl)cc1)N1CCN(Cc2ccccc2)CC1` [1 g, 1‐benzyl‐4‐(4‐chlorobenzoyl)piperazine], the IC50 in data set [2] is above 150 µM. The CC50 at 48 h in data set [3] was above 200 µM.

For the compound “(4-methoxyphenyl)(4-phenylpiperazin-1-yl)methanone [1f]”, the CC50 in data set [1] is above 200 µM.

Consider “(2E)-1-(1-benzylpiperidin-4-yl)-3-(4-methoxyphenyl)prop-2-en-1-one [2c]”, for which, in data set [1], the “SI (Selective Index)” value was above 11.2 and the CC50 is above 200 µM.

As to `COc1ccc(C(=O)N2CCC(Cc3ccccc3)CC2)cc1` [1c, 4-Benzyl-1-(4-methoxybenzoyl)piperidine], the IC50 in data set [2] was 65.3 ± 2.3 µM. This compound also came in with a CC50 at 48 h in data set [3] above 200 µM.
